What all share (experiment): FLIPR intracellular Ca2+, agonist mode
Common to all, as to type: cell-based

The target of one experiment is κ-opioid receptor (Homo sapiens, UniProt P41145). In short, it runs like this: (§1)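 Human opioid receptor cDNA in pcDNA3.1(−), stably expressed in HEK293T cells grown in DMEM with 10% FBS. Test compound was dissolved in DMSO, diluted in FLIPR buffer and added automatically within 4 sec. Intracellular Ca2+ was monitored over 4 min (excitation 488 nm, emission 520 nm), and data were recorded as fluorescence (arbitrary units) versus time.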

A further experiment deals with μ-opioid receptor (Homo sapiens, UniProt P35372). Particulars: stable HEK293T line. Summed up:
as §1

In a further experiment the target is δ-opioid receptor (Homo sapiens, UniProt P41143). Summed up: as §1
δ-opioid receptor, sequence (P41143 whole entry): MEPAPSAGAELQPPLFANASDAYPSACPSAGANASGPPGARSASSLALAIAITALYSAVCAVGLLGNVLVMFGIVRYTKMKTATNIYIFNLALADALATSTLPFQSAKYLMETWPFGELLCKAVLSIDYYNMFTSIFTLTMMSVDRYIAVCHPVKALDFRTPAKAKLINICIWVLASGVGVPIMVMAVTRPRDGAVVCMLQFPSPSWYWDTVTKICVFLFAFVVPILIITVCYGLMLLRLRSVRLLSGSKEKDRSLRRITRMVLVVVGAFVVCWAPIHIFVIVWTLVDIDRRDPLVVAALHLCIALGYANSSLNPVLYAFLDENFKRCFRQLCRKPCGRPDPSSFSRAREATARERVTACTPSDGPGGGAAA

κ-opioid receptor, sequence (P41145 whole entry): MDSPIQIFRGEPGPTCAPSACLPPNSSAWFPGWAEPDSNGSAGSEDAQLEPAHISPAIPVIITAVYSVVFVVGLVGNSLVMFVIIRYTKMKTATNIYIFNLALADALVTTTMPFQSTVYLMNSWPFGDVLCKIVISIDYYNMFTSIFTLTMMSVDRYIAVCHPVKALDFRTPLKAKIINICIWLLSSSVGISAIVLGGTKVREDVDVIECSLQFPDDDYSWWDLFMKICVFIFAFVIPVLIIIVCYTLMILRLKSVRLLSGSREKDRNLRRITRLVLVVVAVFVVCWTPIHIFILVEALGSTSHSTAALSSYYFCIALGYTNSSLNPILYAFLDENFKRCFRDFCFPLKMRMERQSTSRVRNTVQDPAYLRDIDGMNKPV
μ-opioid receptor, sequence (P35372 whole entry): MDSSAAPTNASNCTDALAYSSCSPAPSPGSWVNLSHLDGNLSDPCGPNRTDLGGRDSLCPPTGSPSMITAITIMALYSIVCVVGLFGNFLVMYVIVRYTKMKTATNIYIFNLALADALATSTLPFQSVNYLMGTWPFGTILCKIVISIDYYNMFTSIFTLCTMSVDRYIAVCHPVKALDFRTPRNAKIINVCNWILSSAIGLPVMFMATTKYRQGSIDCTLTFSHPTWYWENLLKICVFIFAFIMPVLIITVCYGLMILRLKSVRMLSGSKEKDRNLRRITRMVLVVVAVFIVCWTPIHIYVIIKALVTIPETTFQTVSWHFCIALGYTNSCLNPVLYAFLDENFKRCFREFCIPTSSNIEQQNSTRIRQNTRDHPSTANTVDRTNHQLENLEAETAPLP

Usually EC50 stands for the concentration giving half of the maximal effect. High values mean weaker potency, low ones greater potency. For `COc1cc2c(cc1O)CC[n+]1cc3c(OC)c(OC)ccc3c(C)c1-2` [DHCB], the half-maximal effective concentration (EC50) on κ-opioid receptor and on δ-opioid receptor was above 500 µM throughout. Also, the “Opioid Agonist (EC50, μM) / μ” value at μ-opioid receptor is reported as 100 (74~136) μM.

The values are drawn from paper PMC3912990 (Current biology : CB, 2014).
